Screening data deposited in PubChem BioAssay by Broad Institute.
T cruzi growth-1 – T. cruzi intracellular proliferation inhibitors, primary screen, cell-based, beta-gal Tulahuen parasites, NIH3T3 host, luminescence; inhibition, % at 8.34 µM; hit rate 5.9% among 77,000; T. cruzi beta-gal in NIH3T3, GalScreen luminescence, 90 h;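 active = mean inhibition above about 93%, with at least 55% of replicates each passing it, limit read from the data, passing the limit was not always enough; inconclusive = only one of those two conditions holds; inactive = neither condition holds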
IDH1 R132H inh – inhibitors of IDH1 R132H reductase, primary screen, biochemical, plate reader, single point. Isocitrate dehydrogenase [NADP] cytoplasmic (Homo sapiens), O75874. hit rate 0.18% among 70,000. AID 624101, 2012. diaphorase/resazurin fluorescence, 60 min. inhibition, % at 10 µM; in the data active = inhibition above about 34%; inconclusive = no clear call, values can overlap the other calls; inactive = below about 11%
GASC1 inh – inhibitors of GASC-1 (KDM4C) histone demethylase, primary screen, biochemical, single concentration HTS; inhibition, % at 12.5 µM; GST-KDM4C 2-372, H3K9me3 peptide, LANCE TR-FRET; hit rate 0.15% among 96,000; Lysine-specific demethylase 4C (Homo sapiens), Q9H3R0;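 active = mean replicate inhibition above about 25%, with at least 55% of replicates also reaching it, limit read from the data, passing the limit was not always enough; inconclusive = only one of those two conditions met; inactive = neither condition met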
Target sequence (Q9H3R0 2-372 limits assumed): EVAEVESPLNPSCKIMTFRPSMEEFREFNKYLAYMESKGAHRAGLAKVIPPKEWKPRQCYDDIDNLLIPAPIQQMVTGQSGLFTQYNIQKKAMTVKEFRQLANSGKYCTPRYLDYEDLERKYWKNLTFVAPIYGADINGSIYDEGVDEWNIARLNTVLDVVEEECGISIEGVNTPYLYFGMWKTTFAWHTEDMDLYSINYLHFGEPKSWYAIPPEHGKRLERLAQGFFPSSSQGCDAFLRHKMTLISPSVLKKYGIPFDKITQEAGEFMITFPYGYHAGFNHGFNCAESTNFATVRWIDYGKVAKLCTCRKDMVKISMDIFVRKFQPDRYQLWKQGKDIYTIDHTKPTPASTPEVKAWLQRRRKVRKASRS
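System: N-terminal GST-fused human GASC-1 (KDM4C) fragment, residues 2-372; amount: enzyme final amount 10 nM; incubation: reaction 30 min RT, detection step 1 h RT; medium: HEPES buffer, pH 7.5, plus ascorbate; technique: LANCE TR-FRET, Eu antibody, ULight-streptavidin, EDTA, ex 340 nm, em 618/671 nm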
T cruzi growth-2 – T. cruzi intracellular proliferation inhibitors, confirmation, cell-based, NIH3T3 host, beta-gal parasite, luminescence, cherry-pick; shares compounds with T cruzi growth-1; T. cruzi beta-gal in NIH3T3, GalScreen luminescence, 90 h; inhibition, % at 8.35 µM; hit rate 72% among 5,600;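 active = mean replicate inhibition above about 95% and at least 55% of replicates individually reaching it, limit read from the data; inconclusive = only one of the two criteria is met; inactive = neither criterion is met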
T cruzi growth-3 – inhibitors of intracellular T. cruzi replication, confirmation, NIH3T3 host cells, beta-gal parasites, cherry-pick, set 2 | shares compounds with T cruzi growth-1 | hit rate 21% among 5,600 | AID 651740, 2012 | inhibition, % at 2.09 µM | T. cruzi beta-gal in NIH3T3, GalScreen luminescence, 90 h;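 active = mean inhibition above about 95%, with at least 55% of replicates also reaching it, limit read from the data; inconclusive = meets just one of the two conditions; inactive = meets neither condition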
3T3 cytotox – cytotoxicity in mouse NIH/3T3 fibroblasts, confirmation, cytotoxicity control for T. cruzi proliferation inhibitor project, cell-based, cherry-pick, single point | hit rate 14% among 5,600 | shares compounds with T cruzi growth-1 | AID 651742, 2012 | NIH/3T3 viability, CellTiter-Glo ATP luminescence, 90 h | cytotoxicity (signal decrease), % at 8.35 µM;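 active = mean signal decrease across replicates above about 35% based on untreated-well scatter, with enough replicates individually passing, limit read from the data; inconclusive = no rule stated though some were filed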
3T3 cytotox 2 – NIH/3T3 fibroblast cytotoxicity, confirmation, cytotoxicity control, cell-based, cherry-pick, single point, set 2; shares compounds with T cruzi growth-1; NIH/3T3 viability, CellTiter-Glo ATP luminescence, 90 h; inhibition, % at 24.9 µM; hit rate 56% among 5,600;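 active = mean loss of cell viability signal at or above a set limit, and enough replicates individually reaching it; inconclusive = meets only the mean limit or only the replicate share; inactive = meets neither condition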
Each line names hits and unclear results; the compound was inactive in the other large screens (follow-up assays come after a bar, where shown). Many of the other results were omitted from the sample, so hits are more common in it than they were.

O=C(Nc1ccc(F)cc1)N1CCCCN2[C@H](C1)[C@H](c1ccc(-c3ccccc3F)cc1)[C@@H]2CO	T cruzi growth-1 inconclusive (no result: IDH1 R132H inh, GASC1 inh) | T cruzi growth-2 108.8 | T cruzi growth-3 inactive | 3T3 cytotox inactive | 3T3 cytotox 2 65.2
C[C@H]1CN([C@@H](C)CO)S(=O)(=O)c2ccc(C#CC3CC3)cc2O[C@H]1CN(C)C(=O)C1CC1	none (no result: IDH1 R132H inh)
CO[C@@H](CN(C)C(=O)Nc1ccc(F)cc1)[C@@H](C)CN(Cc1ccccc1Cl)[C@H](C)CO	none
COc1ccc(CN(C)C[C@H]2Oc3c(NC(=O)Nc4ccc5c(c4)OCO5)cccc3C(=O)N([C@@H](C)CO)C[C@H]2C)cc1	none (no result: IDH1 R132H inh)
C[C@@H]1CCCCO[C@@H](CN(C)Cc2ccccc2)[C@H](C)CN([C@H](C)CO)C(=O)c2cc(NC(=O)c3ccncc3)ccc2O1	T cruzi growth-1 inconclusive (no result: IDH1 R132H inh) | T cruzi growth-2 inactive | T cruzi growth-3 inactive | 3T3 cytotox inactive | 3T3 cytotox 2 inactive
COc1ccc(S(=O)(=O)N(C)C[C@@H]2OCCCC[C@@H](C)Oc3ccc(NC(=O)c4ccccc4)cc3C(=O)N([C@@H](C)CO)C[C@@H]2C)cc1	none (no result: IDH1 R132H inh)
C[C@@H]1CN([C@@H](C)CO)C(=O)Cc2cc(NC(=O)Cc3ccccc3)ccc2O[C@@H]1CN(C)S(=O)(=O)c1ccccc1	none
CC(C)CC#Cc1ccc([C@H]2[C@H]3CN(S(=O)(=O)c4ccc(F)cc4)CCCCN3[C@H]2CO)cc1	T cruzi growth-1 116 (no result: IDH1 R132H inh) | T cruzi growth-2 111 | T cruzi growth-3 inactive | 3T3 cytotox inactive | 3T3 cytotox 2 inactive
N#Cc1ccc(/C=N/NC(=O)CCCCCCC(=O)O)cc1	none (no result: T cruzi growth-1, GASC1 inh)
C[C@H](CO)N1C[C@H](C)[C@H](CN(C)C(=O)Cc2ccccc2)OCCCC[C@H](C)Oc2ccc(NC(=O)Nc3ccc(F)cc3)cc2C1=O	none
C[C@H]1CN([C@@H](C)CO)C(=O)c2cccc(NC(=O)Nc3ccc(F)cc3)c2O[C@@H]1CN(C)Cc1ccc(Oc2ccccc2)cc1	T cruzi growth-1 inconclusive | T cruzi growth-2 103 | T cruzi growth-3 inactive | 3T3 cytotox inactive | 3T3 cytotox 2 37
C[C@H](CO)N1C[C@H](C)[C@H](CN(C)C(=O)Cc2cccnc2)Oc2ncc(-c3ccccc3)cc2C1=O	none (no result: IDH1 R132H inh)
COc1ccc(C#Cc2ccc3c(c2)O[C@@H](CN(C)C(=O)NC2CCCCC2)[C@H](C)CN([C@H](C)CO)S3(=O)=O)cc1	T cruzi growth-1 inconclusive | T cruzi growth-2 103 | T cruzi growth-3 99 | 3T3 cytotox inactive | 3T3 cytotox 2 inactive
C[C@H](CO)N1C[C@H](C)[C@@H](CN(C)C(=O)Nc2ccccc2)Oc2ccc(NC(=O)c3ccncc3)cc2CC1=O	none (no result: T cruzi growth-1)
COc1ccc(S(=O)(=O)Nc2ccc3c(c2)C(=O)N([C@H](C)CO)C[C@H](C)[C@H](CN(C)C(=O)Nc2ccc(C(F)(F)F)cc2)OCCCC[C@@H](C)O3)cc1	T cruzi growth-1 108 | T cruzi growth-2 104 | T cruzi growth-3 inactive | 3T3 cytotox inactive | 3T3 cytotox 2 inconclusive
CO[C@H]1CN(C)C(=O)c2cc(NC(=O)Nc3cc(Cl)cc(Cl)c3)ccc2OC[C@@H](C)NC[C@@H]1C	none (no result: GASC1 inh)
COc1ccc(C#Cc2ccc3c(c2)O[C@H](CN(C)C(=O)c2ccccn2)[C@H](C)CN([C@@H](C)CO)S3(=O)=O)cc1	none (no result: T cruzi growth-1)
Cc1ccc(S(=O)(=O)N(C)C[C@@H]2OCCCC[C@H](C)Oc3ccc(NC(=O)C4CCCCC4)cc3C(=O)N([C@H](C)CO)C[C@@H]2C)cc1	none
C[C@@H]1CN([C@@H](C)CO)C(=O)c2cc(NC(=O)C3CCCCC3)ccc2O[C@@H](C)CCCCO[C@@H]1CN(C)S(=O)(=O)c1ccc(Cl)cc1	T cruzi growth-1 inconclusive (no result: IDH1 R132H inh) | T cruzi growth-2 105 | T cruzi growth-3 inactive | 3T3 cytotox inactive | 3T3 cytotox 2 inactive
